{
  "source": "ChEMBL document CHEMBL4699422",
  "about": "“Synthesis and initial pharmacology of dual-targeting ligands for putative complexes of integrin alphaVbeta3 and PAR2” (RSC Med Chem, 2020)",
  "key": {"[1]": {"target": "T1, Proteinase-activated receptor 2 (Homo sapiens, UniProt P55085)", "T1 sequence (P55085 whole entry)": "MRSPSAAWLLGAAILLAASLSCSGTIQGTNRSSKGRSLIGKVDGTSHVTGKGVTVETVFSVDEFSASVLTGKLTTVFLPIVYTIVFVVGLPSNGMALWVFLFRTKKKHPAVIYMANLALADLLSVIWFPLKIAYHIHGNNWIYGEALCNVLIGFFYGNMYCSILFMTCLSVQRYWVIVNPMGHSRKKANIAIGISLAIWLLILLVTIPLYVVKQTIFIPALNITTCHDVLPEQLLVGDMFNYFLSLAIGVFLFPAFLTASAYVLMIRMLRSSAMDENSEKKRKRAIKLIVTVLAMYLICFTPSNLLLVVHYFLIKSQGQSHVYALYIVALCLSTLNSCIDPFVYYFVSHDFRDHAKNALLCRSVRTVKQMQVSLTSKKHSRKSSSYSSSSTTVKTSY", "experiment": "Agonist activity at PAR2 in human EA.hy926 cells assessed as stimulation of calcium mobilization by Fluo-4-AM dye-based FLIPR assay", "format": "functional, cell-based, EA.hy 926", "summary_of_the_method": "(§1)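 EA.hy926 cells, passages 7–9, grown in DMEM (4.5 g/L glucose, 4 mM L-glutamine, 1 mM pyruvate, FBS, pen/strep). Calcium read on plate reader as normalized ΔRFU over basal. %Stimulation relative to 100 μM SLIGKV-NH₂ (100%). Curves fitted by 4-variable non-linear regression.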"}, "[2]": {"target": "T2, Integrin alpha-V/beta-3 (Homo sapiens) (UniProt P05106+P06756)", "experiment": "Antagonist activity at integrin alphavbeta3 receptor in HUVEC cells assessed as inhibition of cell adhesion to human vitronectin at 50 uM preincubated for 30 mins followed by transferring to vitronectin coated plates and measured after 1 hr by DAPI staining based inverted fluorescence microscopic analysis", "conditions": "filed as antagonist, time 90.0 min", "summary_of_the_method": "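Wells coated overnight at 4 °C with 20 μg/mL human vitronectin in PBS pH 7.4, blocked with 1% BSA 1 h at 37 °C. HUVEC washed, in DMEM, treated ± 50 μM ligand 30 min at 25 °C, seeded, 1 h at 37 °C. Washed 3× PBS, fixed 3.7% formaldehyde 5 min, nuclei DAPI-stained (5 μg/mL), imaged at 10×.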"}, "[3]": {"target": "T2, Integrin alpha-V/beta-3 (Homo sapiens)", "experiment": "Inhibition of Alexa Fluor 647 labelled fibronectin binding to integrin alphavbeta3 receptor (unknown origin) expressed in HEK293FT cells at 5 uM preincubated for 10 mins followed by fibronectin addition and measured after 30 mins by flow cytometric analysis", "format": "cell-based", "conditions": "filed as antagonist, time 40.0 min", "summary_of_the_method": "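HEK293FT co-transfected with αV and β3 constructs (≥24 h), in HBSGB (20 mM HEPES pH 7.4, 150 mM NaCl, 5.5 mM glucose, 1% BSA). Cells ± 5 or 50 μM ligand 10 min at 25 °C in 0.2 mM CaCl₂/2 mM MnCl₂ (activating), then Alexa647-Fn (15 μg/mL) plus Alexa488 anti-β3 AP3, 30 min at 25 °C. Resting control in 1 mM Ca²⁺/1 mM Mg²⁺. Flow cytometry on AP3-positive cells; Fn MFI expressed as % of AP3 MFI.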"}, "[4]": {"target": "T1, Proteinase-activated receptor 2", "experiment": "(§2) Agonist activity at PAR2 in human EA.hy926 cells assessed as stimulation of calcium mobilization preincubated for 2 hrs with LPS and 30 mins with cRGD followed by compound addition by Fluo-4-AM dye-based FLIPR assay", "format": "functional, cell-based, EA.hy 926"}, "[5]": {"target": "T1, Proteinase-activated receptor 2", "experiment": "(§3) Agonist activity at PAR2 in human EA.hy926 cells assessed as stimulation of calcium mobilization preincubated for 2 hrs with LPS followed by compound addition in absence of cRGD by Fluo-4-AM dye-based FLIPR assay", "format": "functional, cell-based, EA.hy 926"}, "[6]": {"target": "T1, Proteinase-activated receptor 2", "experiment": "(§4) Agonist activity at PAR2 in human EA.hy926 cells assessed as stimulation of calcium mobilization treated with cRGD for 30 mins prior to compound addition by Fluo-4-AM dye-based FLIPR assay", "format": "functional, cell-based, EA.hy 926", "summary_of_the_method": "as §1"}, "[7]": {"target": "Proteinase-activated receptor 2 (Homo sapiens) (UniProt P55085)", "experiment": "as §2", "format": "functional, cell-based", "conditions": "EA.hy 926, filed as agonist"}, "[8]": {"target": "Proteinase-activated receptor 2 (Homo sapiens) (UniProt P55085)", "experiment": "as §3", "format": "functional, cell-based", "conditions": "EA.hy 926, filed as agonist"}, "[9]": {"target": "Proteinase-activated receptor 2 (Homo sapiens) (UniProt P55085)", "experiment": "as §4", "format": "functional, cell-based", "conditions": "EA.hy 926, filed as agonist", "summary_of_the_method": "as §1"}},
  "note": "Active and inactive are the calls of the source. The calls are words filed in the database; no cut-off is given here. Where a SMILES comes first, the peptide text is derived from it. [ ]: non-standard residue; d: D form. The star is where a group is joined. X1 = COCc1cn(CCOCCOCCOCCOCCOCCOCCN*)nn1; Orn = NCCC[C@H](N)C(=O)O; 2Furoyl = O=C(c1ccco1)*",
  "data": [
    {"smiles": "CC[C@H](C)[C@H](NC(=O)[C@H](CC(C)C)NC(=O)c1ccco1)C(=O)NCC(=O)N[C@@H](CCCNC(=N)N)C(=O)N[C@@H](CC(C)C)C(=O)N[C@@H](CCCN)C(=O)NCCOCCOCCOCCOCCOCCOCCOCCOCCOCCOCCOCCOCCOCCOCCOCCOCCOCCOCCOCCOCCOCCOCCOCCn1cc(C[C@H]2CN[C@@H](CCCNC(=N)N)C(=O)NCC(=O)N[C@@H](CC(=O)O)C(=O)N[C@H](Cc3ccccc3)C(=O)N2)nn1", "values": [
      {"measurement": "EC50", "setting": "[1]", "value": 130, "unit": "nM"},
      {"measurement": "inhibition", "setting": "[2]", "value": "Active"},
      {"measurement": "inhibition", "setting": "[3]", "value": "Active"}
    ]},
    {"smiles": "CC[C@H](C)[C@H](NC(=O)[C@H](CC(C)C)NC(=O)c1ccco1)C(=O)NCC(=O)N[C@@H](CCCNC(=N)N)C(=O)N[C@@H](CC(C)C)C(=O)N[C@@H](CCCN)C(=O)NCCOCCOCCOCCOCCOCCOCCOCCOCCn1cc(C[C@H]2CN[C@@H](CCCNC(=N)N)C(=O)NCC(=O)N[C@@H](CC(=O)O)C(=O)N[C@H](Cc3ccccc3)C(=O)N2)nn1", "values": [
      {"measurement": "EC50", "setting": "[1]", "value": 62, "unit": "nM"}
    ]},
    {"smiles": "N=C(N)NCCC[C@@H]1NC[C@H](Cc2cn(CCOCCOCCOCCOCCOCCOCCOCCOCCOCCOCCOCCOCCOCCOCCOCCOCCOCCOCCOCCOCCOCCOCCOCCNC(=O)[C@@H](NC(=O)[C@H](CC3CCCCC3)NC(=O)c3ccno3)C3CCCCC3)nn2)NC(=O)[C@@H](Cc2ccccc2)NC(=O)[C@H](CC(=O)O)NC(=O)CNC1=O", "values": [
      {"measurement": "EC50", "setting": "[4]", "value": 1200, "unit": "nM"},
      {"measurement": "EC50", "setting": "[5]", "value": 3500, "unit": "nM"},
      {"measurement": "EC50", "setting": "[6]", "value": 1200, "unit": "nM"},
      {"measurement": "EC50", "setting": "[1]", "value": 2500, "unit": "nM"},
      {"measurement": "inhibition", "setting": "[2]", "value": "Active"},
      {"measurement": "inhibition", "setting": "[3]", "value": "Active"}
    ]},
    {"smiles": "COc1ccnc(NCCCOc2ccc(C[C@@H](CC(=O)O)NC(=O)c3ccc(OCc4cn(CCOCCOCCOCCOCCOCCOCCNC(=O)[C@@H](NC(=O)[C@H](CC5CCCCC5)NC(=O)c5ccno5)C5CCCCC5)nn4)cc3)cc2)c1", "values": [
      {"measurement": "Activity", "setting": "[7]", "value": "Active"},
      {"measurement": "Activity", "setting": "[8]", "value": "Active"},
      {"measurement": "Activity", "setting": "[9]", "value": "Active"},
      {"measurement": "EC50", "setting": "[1]", "value": 1200, "unit": "nM"},
      {"measurement": "inhibition", "setting": "[2]", "value": "Active"}
    ]},
    {"smiles": "COCc1cn(CCOCCOCCOCCOCCOCCOCCNC(=O)[C@@H](NC(=O)[C@H](CC2CCCCC2)NC(=O)c2ccno2)C2CCCCC2)nn1", "values": [
      {"measurement": "EC50", "setting": "[1]", "value": 890, "unit": "nM"}
    ]},
    {"smiles": "CC[C@H](C)[C@H](NC(=O)[C@H](CC(C)C)NC(=O)c1ccco1)C(=O)NCC(=O)N[C@@H](CCCNC(=N)N)C(=O)N[C@@H](CC(C)C)C(=O)N[C@@H](CCCN)C(=O)NCCOCCOCCOCCOCCOCCOCCn1cc(COC)nn1", "note": "(2Furoyl-LIGRL[Orn]-X1)", "values": [
      {"measurement": "EC50", "setting": "[1]", "value": 73, "unit": "nM"}
    ]},
    {"smiles": "CC[C@H](C)[C@H](NC(=O)[C@H](CC(C)C)NC(=O)c1ccco1)C(=O)NCC(=O)N[C@@H](CCCN=C(N)N)C(=O)N[C@@H](CC(C)C)C(=O)N[C@@H](CCCN)C(N)=O", "note": "(2Furoyl-LIGRL[Orn]-NH2)", "values": [
      {"measurement": "EC50", "setting": "[1]", "value": 350, "unit": "nM"}
    ]}
  ]
}
